Screening data deposited in PubChem by Broad Institute.
An excerpt weighted towards active compounds, which were near 1.7% of everything screened.
SKKanGAS inh = S. pyogenes SKKanGAS growth inhibitors in kanamycin, primary screen, streptokinase expression inhibitor project, SKKanGAS strain, BacTiter-Glo luminescence. 6 h. hit rate 1.3% among 300,000. inhibition, % at 7.5 µM;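 active = mean replicate score, as percent of positive control median, at least 50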;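 also: strain carries kanamycin resistance gene driven by streptokinase promoter and grows in 40 µg/ml kanamycin; loss of luminescence reflects streptokinase promoter inhibition or plain growth inhibition; 0% = median of DMSO wells and 100% = positive control at its reference dose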
CSC inhib = cancer stem cell viability inhibitors, primary screen, luminescence. inhibition, % at 7.5 µM. hit rate 1.1% among 300,000. cancer stem cell-like cells viability; in the data active = inhibition above about 75%; tested in HMLE shEcad cells
PglD inh = C. jejuni PglD acetyltransferase inhibitors, primary screen, biochemical, DTNB colorimetric, single point; inhibition, % at 12.5 µM; purified PglD enzyme, DTNB colorimetric CoA detection; hit rate 0.098% among 360,000; UDP-N-acetylbacillosamine N-acetyltransferase PglD (Campylobacter jejuni); in the data active = inhibition above about 16%, passing the limit was not always enough
PfHsp90 set2 = growth inhibition of PfHsp90-expressing yeast, primary screen, antimalarial PfHsp90 inhibitor project, S. cerevisiae, BacTiter-Glo luminescence, single point, set 2. AID 504621, 2011. BacTiter-Glo ATP, 48 h; yeast lacking PDR1 and PDR3 efflux regulators. inhibition, % at 9.4 µM. hit rate 0.32% among 310,000;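 active = every replicate shows inhibition above about 80%, whatever the replicate mean, limit read from the data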;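 also: 0% = DMSO neutral controls and 100% = 20 µM radicicol positive controls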
FN deposition inh = inhibitors of fibronectin matrix deposition, primary screen, AH1F cells, Alexa488-fibronectin fluorescence, plate reader | AH1F fibroblasts, overnight | hit rate 0.086% among 350,000 | AID 743247, 2014 | inhibition, % at 12.6 µM;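 active = mean inhibition across replicates of 30% or more, regardless of how many single replicates reach that level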;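 also: positive control wells lacked labelled fibronectin entirely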
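Assay system: AH1F fibroblast monolayer, labelled fibronectin deposition. Amount: 10000 cells per well. Also added: labelled fibronectin 24 nM. Compound: single-point pinned compound. Incubation: cell attachment 1 h, compound and FN exposure overnight. Detection: fluorescence after three HBSS washes, excitation 485 nm, emission 525 nm. Read-out: inhibition of fibronectin deposition signal.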
Rtt109 Vps75 = inhibitors of C. albicans Rtt109/Vps75 HAT, primary screen, biochemical, ThioGlo CoA-SH fluorescence, plate reader; purified Rtt109/Vps75, 4 h; inhibition, % at 34.9 µM; hit rate 0.16% among 330,000; AID 540336, 2011;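 active = inhibition of at least 50% in every replicate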
Target sequence (Q5AAJ8 whole entry, looked up): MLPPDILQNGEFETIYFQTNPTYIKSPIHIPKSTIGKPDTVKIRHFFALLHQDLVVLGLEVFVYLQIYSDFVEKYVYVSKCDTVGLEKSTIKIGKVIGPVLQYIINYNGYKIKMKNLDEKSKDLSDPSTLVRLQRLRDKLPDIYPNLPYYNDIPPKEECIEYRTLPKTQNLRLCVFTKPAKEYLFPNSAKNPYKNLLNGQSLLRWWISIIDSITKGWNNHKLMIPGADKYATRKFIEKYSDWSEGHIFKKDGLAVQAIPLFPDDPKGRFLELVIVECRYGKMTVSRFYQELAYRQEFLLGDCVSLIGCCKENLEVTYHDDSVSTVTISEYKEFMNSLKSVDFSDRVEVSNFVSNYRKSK
Active calls of the source: *; / = no result given; + = active, no number.

SMILES | SKKanGAS inh | CSC inhib | PglD inh | PfHsp90 set2 | FN deposition inh | Rtt109 Vps75
C[C@@H]1CN([C@H](C)CO)C(=O)CCCn2cc(nn2)CO[C@H]1CN(C)Cc1ccc2c(c1)OCCN2C | / | / | -0.7 | / | 0.9 | /
COc1ccc(-c2ncn(CCC#N)c2[N+](=O)[O-])cc1 | 96.7* | -8.8 | / | -8.4 | -3.7 | -6.3
CC(C)(C)c1ccc(Cn2nnc3c(=O)[nH]c(C4CCCN(C(=O)c5cccs5)C4)nc32)cc1 (centres undefined) | 14.3 | 78.6* | 1.7 | -13.9 | -11.6 | 24.1
C[C@H](CO)N1C[C@H](C)[C@@H](CN(C)C(=O)c2ccncc2)Oc2ncc(-c3ccc(C(=O)N(C)C)cc3)cc2C1=O | / | / | -1.9 | / | -26.0 | /
Oc1cccc2ccc(/C=C/c3c(F)cccc3Cl)nc12 | 73.8* | 22.1 | / | -28.7 | -6.2 | 0.6
CCOc1ccc2[nH]c3c(N4CCc5ccccc5C4)ncnc3c2c1 | 51.3* | 86.8* | -9.1 | / | 9.3 | /
O=c1cc(N2CCCCC2)c(-c2ccccc2)nn1Cc1cccc(Cl)c1 | 52.4* | 88.3* | -5.0 | -14.8 | / | 5.4
CC(C)(C)c1ccc(C(=O)N2CCN(C(=O)c3ccco3)CC2)cc1 | 49.7* | -0.6 | -1.3 | -1.9 | 4.5 | 6.0
CO/N=C(/C(=O)N[C@@H]1C(=O)N2C(C(=O)O)=CCS[C@H]12)c1cnc(N)s1 | 98.9* | -13.4 | 0.1 | / | / | /
COc1ccc(-c2cn(CC[C@H]3CC[C@H](NC(=O)NC(C)C)[C@H](CO)O3)nn2)cc1 | / | / | -1.0 | / | 3.6 | /
O=C(O)c1ccc(/C=N/Nc2ccc(F)cc2F)cc1 | 12.1 | 15.7 | -3.4 | 11.0 | / | -4.7
Cc1nn(Cc2c(F)c(F)c(F)c(F)c2F)c(C)c1NC(=O)c1ccc(COc2ccc(Cl)cc2Cl)o1 | 28.7 | 36.7 | / | -28.0 | -12.7 | -6.3
O=C(c1ccccn1)N1CC2(C1)[C@@H](c1ccccc1)[C@@H](CO)N2C(=O)C1CCCC1 | / | / | / | / | 2.9 | /
O=C(NC(c1ccc(Cl)cc1)c1c(O)ccc2ccccc12)c1ccccc1 (centres undefined) | / | 107.1* | 4.5 | 7.7 | / | 41.6
O=C(N[C@@H]1C=C[C@@H](CC(=O)N2CCC(Cc3ccccc3)CC2)O[C@@H]1CO)c1cnccn1 | / | / | -0.3 | / | -10.7 | /
Nc1nnc(SCC(=O)OCC(=O)NC2CCCCC2)s1 | 1.6 | 92.4* | -1.8 | 2.8 | -7.8 | -8.7
CC1(C)Cc2c(cnn2-c2ccccc2)-c2c1c1ccccc1n2CC(O)CCl (centres undefined) | 63.6* | 9.6 | 8.1 | -13.4 | -1.6 | -6.2
O=C(/C=C/c1ccc2c(c1)OCO2)NCCSCc1cccc(Cl)c1 | -6.0 | 102.2* | -4.7 | -0.1 | 3.5 | 7.5
O=C(CNC(=O)c1ccccc1Br)N/N=C/c1cc(Br)ccc1O | 72.8* | 31.5 | -4.3 | 19.2 | 10.6 | /
O=C(CN1CCN(c2ccccc2Cl)CC1)NC1CCCc2ccccc21 (centres undefined) | -22.2 | -7.0 | 7.0 | -6.3 | / | 1.0
CCCCn1c(C2CCCCC2)nc2cc3[nH]c(=O)c(C(C)C)nc3cc21 | 12.6 | 81.0* | -2.2 | -8.8 | -12.2 | -9.4
CO[C@H]1CN(C)C(=O)c2ccc(NS(=O)(=O)c3ccc(-c4ccccc4)cc3)cc2OC[C@@H](C)NC[C@@H]1C | / | / | / | / | 5.6 | /
O=C(C[C@@H]1CC[C@H](NS(=O)(=O)c2ccccc2)[C@@H](CO)O1)NCc1ccncn1 | / | / | 0.1 | / | / | /
CCCCNc1c(-c2ccc(OC)c(SC3CCCCC3)c2)nc2ccc(Cl)cn12 | / | 36.5 | 0.6 | -0.6 | 3.4 | -7.1
COc1ccc(-c2cc(C(F)(F)F)nc(NCc3cccs3)n2)cc1 | 73.7* | 38.5 | / | -2.5 | -7.5 | 6.5
SMILES | SKKanGAS inh | CSC inhib | PglD inh | PfHsp90 set2 | FN deposition inh | Rtt109 Vps75
CC(=O)Oc1c(-c2ccc(Br)o2)oc2ccccc2c1=O | 85.5* | 21.5 | 7.3 | -27.4 | 1.6 | 0.1
COc1ccc(-c2oc3ncnc(NCCCN4CCOCC4)c3c2-c2ccc(OC)cc2)cc1 | 21.0 | 20.3 | 0.3 | 28.2 | + | 10.3
Cc1ccc(CS(=O)(=O)c2ncc(Cl)c(C(=O)Nc3nnc(C(C)C)s3)n2)cc1 | -2.4 | 110.9* | 6.9 | 1.8 | 15.7 | -4.8
COc1cc(OC)cc(C(=O)Nc2nnc(NC(=S)Nc3ccccc3)s2)c1 | 51.8* | 25.3 | / | 6.9 | / | -5.3
O=C(Nc1ccc2c(c1)OCO2)N[C@@H]1CC[C@@H](CC(=O)N2CCN(c3ccccc3)CC2)O[C@@H]1CO | / | / | 3.4 | / | 10.9 | /
CCCNC(=O)C[C@@H]1C[C@@H]2c3cc(NS(=O)(=O)c4ccc(OC)cc4)ccc3O[C@@H]2[C@H](CO)O1 | / | / | -2.4 | / | -1.4 | /
COc1ccccc1NC(=O)N1CCCCN2[C@@H](CO)[C@@H](c3ccc(-c4ccccc4)cc3)[C@@H]2C1 | / | / | -0.2 | / | / | /
CO[C@@H]1CN(C)C(=O)c2cc(NS(C)(=O)=O)ccc2OC[C@H](C)N(C(=O)C2CCC2)C[C@H]1C | / | / | / | / | -15.0 | /
COc1cccc(CNC(=O)CCc2nnc3ccc(NCCCN4CCCC4=O)nn23)c1 | 1.5 | 12.8 | -4.0 | -11.8 | 30.0* | 14.1
CC(C)(C)C(O)C(Cc1ccccc1Cl)n1cncn1 (centres undefined) | -1.3 | -8.1 | 4.1 | 91.8* | -2.2 | -5.9
O=C(/C=C/c1ccccc1Cl)c1ccc(O)cc1 | 0.1 | 25.3 | -1.0 | 110.3* | 13.4 | -2.7
COc1ccc(CNC(=O)C[C@@H]2C=C[C@H](NC(=O)Nc3ccc4c(c3)OCO4)[C@H](CO)O2)cc1 | / | / | 2.8 | / | 8.1 | /
CC(c1ccccc1)N1C(=O)c2ccc(C(=O)Nc3ccc(Br)cc3C(=O)O)cc2C1=O (centres undefined) | 53.2* | -1.7 | -1.7 | -2.4 | / | -5.6
O=C(NNc1ccc([N+](=O)[O-])cc1)Nc1ccccc1 | 3.9 | 10.7 | -8.6 | -0.2 | -1.4 | -0.8
COc1cc(CNCCc2c[nH]c3ccccc23)ccc1OCc1ccccc1F | -2.0 | + | 2.7 | -16.2 | / | -1.0
Nc1nnc(SCC(=O)NC2CCCCC2)s1 | -1.6 | -15.4 | -2.9 | -7.8 | / | -23.2
COc1cccc(C(=O)N2C[C@@H]3[C@H](c4ccccc42)[C@H](CO)N3Cc2ccccc2Cl)c1 | / | / | 3.2 | / | / | /
NS(=O)(=O)c1ccc(N=Nc2ccc(O)c3ncccc23)cc1 | 10.8 | 49.9 | / | 39.5 | 4.3 | 15.8
COCC(=O)N1[C@@H](CO)[C@@H]2c3ccccc3N(C(=O)c3ccccc3)C[C@@H]21 | / | / | 0.9 | / | / | /
